Bioassay records from PubChem BioAssay.
In the library only some 0.88% were active in any assay of this set; here they are far more common.
APJ antag: antagonists of human apelin receptor APJ, primary screen, CHO-K1 cells, beta-arrestin complementation, luminescence | P35414 | inhibition, % at 20 µM | hit rate 0.32% among 330,000 | AID 2521, 2010;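 active = inhibition above about 40% at 20 µM, limit read from the data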;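 also: cells challenged with 10 nM apelin-13 agonist together with compound; plate controls were apelin-13 plus DMSO wells for no effect and DMSO wells lacking apelin-13 for full effect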
Target sequence (P35414 whole entry, looked up): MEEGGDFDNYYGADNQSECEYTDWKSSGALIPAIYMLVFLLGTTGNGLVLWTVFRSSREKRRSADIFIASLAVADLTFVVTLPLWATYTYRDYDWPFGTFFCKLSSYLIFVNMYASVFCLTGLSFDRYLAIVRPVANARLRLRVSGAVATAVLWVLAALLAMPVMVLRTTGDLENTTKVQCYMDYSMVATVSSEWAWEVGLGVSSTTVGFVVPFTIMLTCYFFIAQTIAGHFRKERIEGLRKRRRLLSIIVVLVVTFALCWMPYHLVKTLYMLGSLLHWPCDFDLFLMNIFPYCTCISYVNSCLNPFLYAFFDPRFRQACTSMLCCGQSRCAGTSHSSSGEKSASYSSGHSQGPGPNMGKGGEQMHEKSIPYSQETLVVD
CCR6 antag: CCR6 receptor antagonists, primary screen, cell-based, CHO-K1, luminescence, beta-arrestin, uHTS; inhibition, % at 20 µM; CHO-K1 CCR6 PathHunter beta-arrestin, CCL20-stimulated; hit rate 0.49% among 340,000; AID 493098, 2011; C-C chemokine receptor type 6 (Homo sapiens), P51684;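 active = compounds whose inhibition of the agonist-driven luminescence signal at 20 µM reaches about 50%, limit read from the data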;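 also: cells stimulated with CCL20 at 14 nM final; plate controls were DMSO with CCL20 for no effect and DMSO without agonist for full effect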
PKA-R2B act: activators of PKA-R2B holoenzyme, primary screen, biochemical, fluorescence polarization, Cy5-IP20, human; activation, % at 11.4 µM; cAMP-dependent protein kinase catalytic subunit beta (Homo sapiens) + cAMP-dependent …; AID 504700, 2011; PKA-R2B holoenzyme dissociation; R2B truncated from residue 108, S112A mutant; 0% DMSO only, 100% 113 µM cGMP; hit rate 0.079% among 340,000;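 active = activation above a cutoff set at the mean over all compounds plus 3 SD, cut at about 18% in these data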;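 also: higher means more holoenzyme dissociation and a rise in polarization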
CXCR6 block: CXCR6 receptor inhibitors, primary screen, cell-based, beta-arrestin, luminescence, CHO-K1 PathHunter, 1536-well; C-X-C chemokine receptor type 6 (Homo sapiens), O00574; inhibition, % at 20 µM; hit rate 0.36% among 360,000; AID 602244, 2012; in the data active = inhibition above about 34%, passing the limit was not always enough;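 also: antagonist mode with CXCL16 agonist at 10 nM final; 0% = 10 nM CXCL16 with DMSO and 100% = unstimulated wells without agonist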
PKA-R1A activ: activators of PKA-R1A holoenzyme, primary screen, biochemical, fluorescence polarization, Cy5-IP20, bovine R1A, mouse PKAc | PKA-R1A dissociation; scaled: DMSO 0%, 113 µM cGMP 100% | hit rate 0.083% among 340,000 | activation, % at 11.4 µM | cAMP-dependent protein kinase type I-alpha regulatory subunit (Bos taurus) + … | AID 504707, 2011;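 active = percent activation above the mean of all tested compounds plus 3 SD, cut at about 19% in these data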;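 also: higher means more PKAc released from R1A so a rise in polarization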
APJ agonist: agonists of human apelin receptor APJ, primary screen, CHO-K1 cells, PathHunter beta-arrestin, luminescence | 0% DMSO wells, 100% apelin | hit rate 0.11% among 330,000 | activation, % at 20 µM;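 active = activation more than six SD over the plate average, tested at 20 µM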;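 also: 0% = DMSO alone and 100% = apelin-13 at 10 nM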
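Incubation: overnight seeding, 90 min compound at 25 °C, 1 h detection; test system: PathHunter CHO-K1 APJ (AGTRL-1) beta-arrestin reporter cells; amount: 1000 cells/well; doses: one dose, 20 µM compound, 1% DMSO; measured by: beta-gal luminescence; measure: agonist-driven arrestin binding to APJ; benchmarks: negative DMSO alone, positive Apelin-13 at 10 nM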
APJ ag conf: agonists of human apelin receptor APJ, confirmation, cell-based, single concentration, CHO-K1, beta-arrestin, luminescence; CHO-K1 APJ PathHunter beta-arrestin; shares compounds with APJ agonist; activation, % at 20 µM; hit rate 10% among 310;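 active = activation above 40%, taking the highest of four retests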;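 also: plate controls were DMSO wells for no effect and apelin-13 at 10 nM for full effect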
* hit, by the source's call; nt = no result given.

SMILES | APJ antag | CCR6 antag | PKA-R2B act | CXCR6 block | PKA-R1A activ | APJ agonist | APJ ag conf
CCCNC(=O)C1(C)CCN1C(=O)c1ccc(C(C)(C)C)cc1 (stereo not given) | nt | nt | nt | -2 | nt | nt | nt
CCCCNc1c(-c2ccc(OC)c(Sc3ccc(OC)cc3)c2)nc2ccccn12 | -157 | -28 | 4 | -15 | -14 | 37* | 23
COc1ccc(-c2csc(C(C)(O)c3cccnc3)n2)cc1 (stereo not given) | nt | nt | nt | 9 | nt | nt | nt
COc1ccc(C(C)(O)c2nc(-c3ccncc3)cs2)cc1 (stereo not given) | nt | nt | nt | -10 | nt | nt | nt
O=C(Cc1ccc(NC(=O)C2CCCN(C(=O)C3CCCC3)C2)cc1)Nc1cccc(C(=O)N2CCCC2)c1 (stereo not given) | nt | -2 | -9 | -4 | 3 | nt | nt
O=C1C=CC(=NN=C(c2ccccc2)c2ccccc2)C=C1 | nt | nt | nt | -2 | nt | nt | nt
CC(C)CN(Cc1cc(=O)oc2cc(-c3ccccc3)c(O)cc12)CC(C)C | -33 | -24 | -2 | -11 | -4 | 19* | 23
Cc1nn(C)c(C(=O)NNC(=S)Nc2ccc(F)cc2)c1[N+](=O)[O-] | 8 | 22 | -5 | 17 | 4 | -6 | nt
CCOc1cc2[nH]c(=S)n(CCCC(=O)NCc3ccccn3)c(=O)c2cc1OCC | 8 | 13 | 9 | -2 | -1 | 118* | 29
O=c1oc2cc(OCc3ccc([N+](=O)[O-])cc3)ccc2c2c1CCCC2 | 7 | -14 | -5 | -10 | -2 | 62* | 4
CCOc1cc(/C=N/N2CCN(Cc3ccccc3)CC2)ccc1O | -7 | 5 | 0 | -2 | -1 | 0 | nt
C/C(CCc1ccccc1)=N\NC(=O)C(=O)Nc1cccc(Cl)c1 | -11 | 7 | -3 | -10 | -10 | -2 | nt
COc1cccc(N=C2C(=O)N3CCCc4cccc2c43)c1 | -11 | 43 | 2 | -5 | 3 | -1 | nt
Cc1ccc(Oc2nnc(-c3ccccc3)cc2C#N)cc1 | 10 | -14 | -6 | 0 | -17 | 22* | 21
COc1ccc(OC)c2sc(N(CCCN(C)C)C(=O)c3ccc(S(=O)(=O)N4CCc5ccccc5C4)cc3)nc12 | -59 | nt | nt | nt | nt | 45* | 22
C[C@@H]1C[C@@H]2OC(=O)[C@]3(C)[C@H]2[C@@H](OC3(C)O)[C@]2(C)C(=O)C=C[C@H]12 (stereo not given in full) | -7 | -6 | 2 | -2 | 8 | 7 | nt
CCOc1cc2[nH]c(=S)n(CCN3CCC(C)CC3)c(=O)c2cc1OCC | -1 | 14 | 2 | -2 | -5 | 27* | 13
O=C1NC[C@H](CCCCN2C[C@H](Cc3ccccc3)N(CC3CCCCC3)C(=O)C2=O)N(CC2CCCCC2)C1=O | nt | nt | nt | -3 | nt | nt | nt
CC1CC2(CC(CN(C3CCCCC3)C3CCCCC3)OC2=O)C(=O)O1 (stereo not given) | nt | nt | nt | 8 | nt | nt | nt
COc1ccc(/C=N/Nc2cc(C)nc3ccc(OC)cc23)c(OC)c1 | -14 | 10 | -2 | 23 | -11 | 61* | 64*
COC(=O)Cn1cc(/C=C(/C#N)C(=O)N2CCOCC2)c2ccccc21 | -5 | 0 | -5 | 5 | -2 | 12* | 6
CC(=O)Nc1ccc(C(=O)OCC(=O)c2ccc(S(=O)(=O)N3CCCCC3)cc2)cc1 | -7 | 30 | -8 | 21 | 1 | -9 | nt
CC(C)C[C@@H](C(=O)NC1CCN(Cc2ccccc2)CC1)N1C(=O)N2CCc3c([nH]c4ccccc34)[C@@]2(C)C1=O | 16 | 21 | -5 | 9 | 7 | 24* | 25
